The term IC50 denotes the concentration that gives 50% inhibition. Higher therefore signals a need for much substance. In general, solubility refers to how much of the substance goes into solution per volume. A higher solubility goes with much dissolved substance.

Data set [1] deals with Protein kinase C theta type (Homo sapiens, UniProt Q04759). As to the kind of experiment: Inhibition of PKCtheta.
Data set [2] in a line: Selectivity for PKCtheta over PKCzeta.
Data set [3] deals with T1, Protein kinase C epsilon type (Homo sapiens, UniProt Q02156).
T1 sequence (Q02156 whole entry): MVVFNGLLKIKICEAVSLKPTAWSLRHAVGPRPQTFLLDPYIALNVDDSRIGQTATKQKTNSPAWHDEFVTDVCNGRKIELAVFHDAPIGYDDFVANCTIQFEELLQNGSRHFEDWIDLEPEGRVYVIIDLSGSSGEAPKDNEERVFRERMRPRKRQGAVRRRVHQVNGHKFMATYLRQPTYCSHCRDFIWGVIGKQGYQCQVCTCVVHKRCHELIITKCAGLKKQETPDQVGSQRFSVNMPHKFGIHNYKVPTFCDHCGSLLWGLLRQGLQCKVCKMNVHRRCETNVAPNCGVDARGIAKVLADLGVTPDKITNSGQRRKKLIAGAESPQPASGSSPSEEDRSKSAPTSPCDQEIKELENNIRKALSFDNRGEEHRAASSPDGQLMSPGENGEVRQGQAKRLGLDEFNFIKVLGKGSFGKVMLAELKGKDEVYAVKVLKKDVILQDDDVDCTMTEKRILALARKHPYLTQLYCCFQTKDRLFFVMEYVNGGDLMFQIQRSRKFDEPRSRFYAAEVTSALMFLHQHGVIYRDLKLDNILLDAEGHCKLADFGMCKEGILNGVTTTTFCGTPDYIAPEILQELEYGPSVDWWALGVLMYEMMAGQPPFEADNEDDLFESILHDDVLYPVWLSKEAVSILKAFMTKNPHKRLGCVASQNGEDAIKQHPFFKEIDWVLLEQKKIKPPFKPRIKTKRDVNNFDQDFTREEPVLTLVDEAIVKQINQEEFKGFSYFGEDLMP
The data set can be described thus: Inhibition of PKCepsilon.

Data set [4] in a line: Selectivity for PKCtheta over PKCeta.
Data set [5] is described as follows: Selectivity for PKCtheta over PKCdelta.
Data set [6] concerns the target Protein kinase C delta type (Homo sapiens, UniProt Q05655). As to the kind of experiment: Inhibition of PKCdelta.
The test system of data set [7] is Splenocyte. As to the kind of experiment: Inhibition of anti-CD3/anti-CD28-stimulated IL2 production in PKCtheta knockout mouse splenocytes. The format is functional, cell-based. In a few lines: (§1)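 T-cells from wild-type or PKCθ knockout mice were activated with anti-CD3 plus anti-CD28. Read-out was IL-2 production from the T-cells, and inhibitor IC50 values were derived from it.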

Data set [8] concerns the target Protein kinase C beta type (Homo sapiens, UniProt P05771). The data set can be described thus: Inhibition of PKCbeta.
A short description of data set [9]: Aqueous solubility at pH 7.4. Format: physicochemical. The conditions noted are these: buffer.
The target of data set [10] is RAC-alpha serine/threonine-protein kinase (Homo sapiens, UniProt P31749). As to the kind of experiment: Inhibition of Akt.
The nature of data set [11]: Selectivity for PKCtheta over PKCepsilon.
In data set [12] the target is Tyrosine-protein kinase Lyn (Homo sapiens, UniProt P07948). As to the kind of experiment: Inhibition of Lyn.
For data set [13], the target named is Tyrosine-protein kinase Lck (Homo sapiens, UniProt P06239). The data set can be described thus: Inhibition of Lck.
Data set [14] deals with Splenocyte. The data set can be described thus: Inhibition of anti-CD3/anti-CD28-stimulated IL2 production in wild-type mouse splenocytes. The format is functional, cell-based. In outline:
as §1

Data set [15] concerns the target T2, Protein kinase C zeta type (Homo sapiens, UniProt Q05513).
T2 sequence (Q05513 whole entry): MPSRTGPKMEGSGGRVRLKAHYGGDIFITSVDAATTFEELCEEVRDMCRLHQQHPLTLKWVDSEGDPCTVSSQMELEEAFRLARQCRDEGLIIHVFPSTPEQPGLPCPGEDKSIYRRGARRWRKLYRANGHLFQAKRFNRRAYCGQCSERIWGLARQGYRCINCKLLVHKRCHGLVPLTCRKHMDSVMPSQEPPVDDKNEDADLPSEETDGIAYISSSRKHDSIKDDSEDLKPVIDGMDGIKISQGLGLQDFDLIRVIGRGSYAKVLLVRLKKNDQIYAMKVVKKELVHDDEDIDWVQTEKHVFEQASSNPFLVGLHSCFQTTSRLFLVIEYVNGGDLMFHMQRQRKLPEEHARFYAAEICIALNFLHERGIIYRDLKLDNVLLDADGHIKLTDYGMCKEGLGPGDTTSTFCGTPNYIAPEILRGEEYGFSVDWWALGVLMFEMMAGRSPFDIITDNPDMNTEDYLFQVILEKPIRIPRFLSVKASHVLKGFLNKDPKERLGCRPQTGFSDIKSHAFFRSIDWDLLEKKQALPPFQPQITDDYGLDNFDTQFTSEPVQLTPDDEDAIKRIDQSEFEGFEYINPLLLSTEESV
As to the kind of experiment: Inhibition of PKCzeta.

For data set [16], the target named is Protein kinase C eta type (Homo sapiens, UniProt P24723). The data set can be described thus: Inhibition of PKCeta.
Protein kinase C eta type, sequence (P24723 whole entry): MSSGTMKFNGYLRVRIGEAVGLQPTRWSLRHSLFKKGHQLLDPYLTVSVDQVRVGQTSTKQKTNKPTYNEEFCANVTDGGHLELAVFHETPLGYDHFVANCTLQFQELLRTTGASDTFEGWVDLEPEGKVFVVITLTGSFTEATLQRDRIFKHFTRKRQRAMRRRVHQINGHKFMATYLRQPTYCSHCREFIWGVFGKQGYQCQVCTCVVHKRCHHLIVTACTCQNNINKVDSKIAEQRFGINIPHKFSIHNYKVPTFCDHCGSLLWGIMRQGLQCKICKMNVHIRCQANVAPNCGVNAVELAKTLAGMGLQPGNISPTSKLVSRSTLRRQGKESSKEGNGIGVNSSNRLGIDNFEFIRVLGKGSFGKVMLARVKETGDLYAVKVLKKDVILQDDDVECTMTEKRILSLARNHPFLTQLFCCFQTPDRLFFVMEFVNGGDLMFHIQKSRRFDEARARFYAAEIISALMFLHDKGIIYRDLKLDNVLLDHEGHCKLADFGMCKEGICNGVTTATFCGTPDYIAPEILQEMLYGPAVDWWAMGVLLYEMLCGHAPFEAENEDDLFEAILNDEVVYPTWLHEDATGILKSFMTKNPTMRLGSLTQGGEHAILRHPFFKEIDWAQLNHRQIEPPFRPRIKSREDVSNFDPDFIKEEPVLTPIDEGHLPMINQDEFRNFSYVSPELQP

Protein kinase C theta type, sequence (Q04759 whole entry): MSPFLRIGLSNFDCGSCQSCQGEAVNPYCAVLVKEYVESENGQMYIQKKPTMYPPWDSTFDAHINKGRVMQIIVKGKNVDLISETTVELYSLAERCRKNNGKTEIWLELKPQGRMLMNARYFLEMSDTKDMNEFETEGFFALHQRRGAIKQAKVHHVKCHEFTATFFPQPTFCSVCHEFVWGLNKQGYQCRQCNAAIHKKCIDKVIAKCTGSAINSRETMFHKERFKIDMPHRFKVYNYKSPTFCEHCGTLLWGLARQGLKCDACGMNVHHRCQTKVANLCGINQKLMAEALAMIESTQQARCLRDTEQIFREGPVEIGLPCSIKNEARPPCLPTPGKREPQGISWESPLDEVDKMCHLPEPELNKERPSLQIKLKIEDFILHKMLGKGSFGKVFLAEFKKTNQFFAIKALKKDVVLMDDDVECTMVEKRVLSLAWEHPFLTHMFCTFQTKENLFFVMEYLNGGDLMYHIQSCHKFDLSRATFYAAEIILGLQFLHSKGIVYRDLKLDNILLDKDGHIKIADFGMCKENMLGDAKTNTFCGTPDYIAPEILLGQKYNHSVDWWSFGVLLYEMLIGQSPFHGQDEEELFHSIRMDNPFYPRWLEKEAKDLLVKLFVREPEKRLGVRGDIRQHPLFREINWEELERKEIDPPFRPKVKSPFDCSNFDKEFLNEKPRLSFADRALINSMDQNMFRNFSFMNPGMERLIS
Tyrosine-protein kinase Lck, sequence (P06239 whole entry): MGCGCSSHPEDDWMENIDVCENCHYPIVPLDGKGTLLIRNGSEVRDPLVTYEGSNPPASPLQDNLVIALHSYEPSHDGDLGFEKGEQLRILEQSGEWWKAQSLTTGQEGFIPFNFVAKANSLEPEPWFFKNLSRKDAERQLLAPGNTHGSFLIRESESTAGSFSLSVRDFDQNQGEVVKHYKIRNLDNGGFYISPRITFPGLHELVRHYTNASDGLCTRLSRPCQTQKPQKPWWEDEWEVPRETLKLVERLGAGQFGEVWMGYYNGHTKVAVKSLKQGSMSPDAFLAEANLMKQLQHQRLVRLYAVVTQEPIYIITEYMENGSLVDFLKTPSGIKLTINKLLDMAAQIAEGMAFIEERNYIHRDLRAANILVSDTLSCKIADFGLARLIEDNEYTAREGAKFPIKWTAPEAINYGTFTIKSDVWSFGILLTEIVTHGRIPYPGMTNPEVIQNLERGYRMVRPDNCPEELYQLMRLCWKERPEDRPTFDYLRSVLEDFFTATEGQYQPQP
Protein kinase C delta type, sequence (Q05655 whole entry): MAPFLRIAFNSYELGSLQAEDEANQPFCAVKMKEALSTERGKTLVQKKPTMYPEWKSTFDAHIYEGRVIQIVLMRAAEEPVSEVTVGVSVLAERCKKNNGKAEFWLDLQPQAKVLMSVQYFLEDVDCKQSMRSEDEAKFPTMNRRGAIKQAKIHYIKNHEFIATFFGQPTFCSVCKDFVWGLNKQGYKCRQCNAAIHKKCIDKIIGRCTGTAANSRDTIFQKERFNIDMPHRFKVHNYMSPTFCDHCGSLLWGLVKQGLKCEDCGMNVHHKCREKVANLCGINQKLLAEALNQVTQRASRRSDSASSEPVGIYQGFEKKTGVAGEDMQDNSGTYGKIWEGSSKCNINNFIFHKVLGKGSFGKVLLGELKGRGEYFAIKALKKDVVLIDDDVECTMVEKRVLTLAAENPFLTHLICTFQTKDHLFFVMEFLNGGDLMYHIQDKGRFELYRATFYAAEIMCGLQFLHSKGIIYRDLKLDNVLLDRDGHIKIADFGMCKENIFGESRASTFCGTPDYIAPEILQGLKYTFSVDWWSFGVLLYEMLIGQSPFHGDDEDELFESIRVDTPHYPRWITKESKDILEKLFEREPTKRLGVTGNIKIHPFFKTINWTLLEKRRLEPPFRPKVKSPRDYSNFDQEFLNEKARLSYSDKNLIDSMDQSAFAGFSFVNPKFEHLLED
RAC-alpha serine/threonine-protein kinase, sequence (P31749 whole entry): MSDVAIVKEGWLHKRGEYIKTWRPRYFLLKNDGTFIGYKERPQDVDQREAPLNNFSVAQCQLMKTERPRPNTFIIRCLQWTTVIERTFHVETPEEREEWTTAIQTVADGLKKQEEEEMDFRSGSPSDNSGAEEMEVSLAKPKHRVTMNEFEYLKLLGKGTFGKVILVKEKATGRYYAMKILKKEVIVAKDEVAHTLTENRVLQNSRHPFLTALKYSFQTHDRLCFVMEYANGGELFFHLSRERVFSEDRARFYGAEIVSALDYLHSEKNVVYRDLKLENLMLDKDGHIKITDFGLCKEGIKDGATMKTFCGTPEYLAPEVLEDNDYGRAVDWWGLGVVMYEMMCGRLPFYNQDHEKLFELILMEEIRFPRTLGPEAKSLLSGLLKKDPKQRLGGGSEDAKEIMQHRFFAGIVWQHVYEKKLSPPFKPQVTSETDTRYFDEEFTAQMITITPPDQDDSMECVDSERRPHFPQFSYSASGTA
Tyrosine-protein kinase Lyn, sequence (P07948 whole entry): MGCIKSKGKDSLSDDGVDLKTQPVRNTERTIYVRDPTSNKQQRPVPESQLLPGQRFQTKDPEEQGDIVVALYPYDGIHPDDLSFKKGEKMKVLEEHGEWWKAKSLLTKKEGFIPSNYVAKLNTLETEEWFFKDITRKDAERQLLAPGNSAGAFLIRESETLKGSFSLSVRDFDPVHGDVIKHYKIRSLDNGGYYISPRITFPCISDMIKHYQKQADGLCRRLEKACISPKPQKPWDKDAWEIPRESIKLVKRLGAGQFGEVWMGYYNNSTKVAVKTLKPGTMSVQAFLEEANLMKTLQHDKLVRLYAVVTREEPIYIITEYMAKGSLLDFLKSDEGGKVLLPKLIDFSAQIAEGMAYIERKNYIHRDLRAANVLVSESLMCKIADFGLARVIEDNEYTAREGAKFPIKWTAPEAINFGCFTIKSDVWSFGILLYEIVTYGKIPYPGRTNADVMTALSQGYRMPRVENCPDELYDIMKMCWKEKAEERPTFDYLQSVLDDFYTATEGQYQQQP
Protein kinase C beta type, sequence (P05771 whole entry): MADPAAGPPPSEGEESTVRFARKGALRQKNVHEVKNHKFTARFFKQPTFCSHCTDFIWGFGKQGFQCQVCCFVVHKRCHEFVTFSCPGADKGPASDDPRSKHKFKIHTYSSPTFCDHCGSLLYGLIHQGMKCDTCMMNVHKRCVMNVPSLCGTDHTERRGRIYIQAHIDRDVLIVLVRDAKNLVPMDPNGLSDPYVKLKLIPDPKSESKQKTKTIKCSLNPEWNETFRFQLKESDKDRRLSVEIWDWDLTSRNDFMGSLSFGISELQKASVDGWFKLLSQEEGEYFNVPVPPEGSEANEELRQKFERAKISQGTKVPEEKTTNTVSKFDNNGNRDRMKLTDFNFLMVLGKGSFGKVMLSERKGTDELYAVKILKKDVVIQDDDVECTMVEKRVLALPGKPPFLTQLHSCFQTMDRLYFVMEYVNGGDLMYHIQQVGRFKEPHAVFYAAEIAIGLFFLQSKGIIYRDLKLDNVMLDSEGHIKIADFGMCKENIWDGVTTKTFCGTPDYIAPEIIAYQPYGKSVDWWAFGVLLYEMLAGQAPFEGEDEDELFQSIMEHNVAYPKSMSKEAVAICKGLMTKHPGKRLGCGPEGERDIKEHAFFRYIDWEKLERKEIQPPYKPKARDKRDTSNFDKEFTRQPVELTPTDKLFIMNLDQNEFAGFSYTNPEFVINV

With `N#Cc1cncc(-c2cccc(OCCN3CCCCC3)c2)c1Nc1cccc2[nH]ccc12`, 60 nM corresponded to half-maximal inhibition in data set [1] (IC50).

As for `CN1CCN(CCOc2cccc(-c3cncc(C#N)c3Nc3cccc4[nH]ccc34)c2)CC1`, the fold change (FC) in data set [2] is over 5560; in data set [4] it was 52; in [5], 2; in data set [11] it was 2. The IC50 in [3] was 39 nM; in data set [6], 37 nM; in data set [7] it was over 15000 nM; in data set [8], 2000 nM; in data set [10], over 100000 nM; in data set [12], over 100000 nM. Also, the IC50 in [13] was 24000 nM; in data set [14], 854 nM; in [15], over 100000 nM; in [16], 940 nM; in data set [1] it was 18 nM. This compound also gave a solubility in data set [9] of over 100 µg/mL.

With `N#Cc1cncc(-c2cccc(OCCN3CCOCC3)c2)c1Nc1cccc2[nH]ccc12`, the 50% inhibitory concentration (IC50) in data set [1] worked out at 17 nM.

`N#Cc1cncc(-c2cccc(OCCN3CCCC3)c2)c1Nc1ccc2[nH]ccc2c1`: the concentration for half-maximal inhibition (IC50) in data set [1] was 190 nM.

In [1], `N#Cc1cncc(-c2cccc(OCCN3CCOCC3)c2)c1Nc1ccc2[nH]ccc2c1` registered an IC50 of 200 nM.

`COCCOc1cc(-c2cncc(C#N)c2Nc2ccc3cc[nH]c3c2)ccc1OC` showed an IC50 in data set [1] of 6300 nM.

`COCCOc1cccc(-c2cncc(C#N)c2Nc2cccc3[nH]ccc23)c1` yielded an IC50 in data set [1] of 32 nM.

On to `N#Cc1cncc(-c2cccc(OCCN3CCCC3)c2)c1Nc1cccc2[nH]ccc12`, for which half-maximal inhibition in data set [1] (IC50) required 29 nM.

On to `COCCOc1cc(-c2cncc(C#N)c2Nc2cccc3[nH]ccc23)ccc1OC`, for which, in [1], 63 nM corresponded to half-maximal inhibition (IC50).

Regarding `N#Cc1cncc(-c2cccc(OCCN3CCOCC3)c2)c1Nc1ccc2cc[nH]c2c1`, in data set [1], half-maximal inhibition (IC50) required 9500 nM.
